Screening results as filed in PubChem BioAssay.
This is a sample that favours compounds with a hit; in the whole collection about 2% have one here.
CaV13 ICDI inh = Primary screen for inhibitors of IQ motif and Ca2+-dependent inactivation inhibitor domain binding in CACNA1D, Förster resonance energy transfer in living cells, …. HEK cells, CFP/YFP FRET ICDI-IQ, plate reader, 10 min; percent FRET-ratio fall versus neutral wells. hit rate 0.098% among 340,000. inhibition, % at 12.3 µM;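 active = mean replicate inhibition of at least 30% and at least 1% of replicates passing that level; inconclusive = only one of the two criteria is met; inactive = neither criterion is met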;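 note: 0% = median of the neutral control wells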
TROY NFkB inh = TROY signaling inhibition. inhibition, % at 10 µM. Q293 LMP1-TROYcd NF-kB luciferase reporter, 4 h. hit rate 0.98% among 360,000;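 active = compounds whose plate-normalised and pattern-corrected inhibition of the luciferase reporter signal at the single screening dose is 50% or more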
TWEAK Fn14 block = blocks TWEAK-Fn14 interaction in a reporter cell assay; AID 1159606; hit rate 2% among 360,000; inhibition, % at 10 µM; TWEAK-stimulated Fn14 reporter cells, luciferase luminescence, 8 h; in the data active = inhibition above about 50%
LGR2 antag = blocks bursicon-induced cAMP signaling via Drosophila LGR2; hit rate 0.35% among 380,000; HEK293 LGR2, CRE-luciferase, bursicon-stimulated, 4 h; inhibition, % at 9.99 µM;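 active = drop in luminescence signal, shown as inhibition above about 50% in the replicate tests, limit read from the data, passing the limit was not always enough; inconclusive = probably only some replicates passing the limit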;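 note: agonist challenge used bursicon conditioned medium at about half maximal strength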
Xi reactivation = X-chromosome reactivation activator; activation, % at 7.58 µM; XiGFP mouse fibroblasts, % GFP-positive cells imaging, 3 d; cells co-treated with 5-aza-dC sensitizer; scaled so ellipticine positive control = 100%; hit rate 0.055% among 360,000;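 active = mean normalized replicate activation at least 10% and every replicate at or above 10%; inconclusive = only one of the two criteria met; inactive = mean below 10% and not all replicates reach 10%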;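 note: 0% = median of on-plate neutral control wells and 100% = ellipticine 6 µM median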
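System: 68-5-11 XiGFP fibroblast line | Buffer or medium: DMEM containing 5-aza-dC | Compound: Single point | Times: Compounds 3 days, fix/stain 15 min at room temperature | Benchmarks: Positive control ellipticine, 6 µM final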
* hit, by the source's call; u = inconclusive; x = not tested or not shown.

SMILES	CaV13 ICDI inh	TROY NFkB inh	TWEAK Fn14 block	LGR2 antag	Xi reactivation
O=C(N/N=C/c1ccco1)c1cc(-c2cccc(Br)c2)nc2ccccc12	-4	48	77*	3	0
CNC[C@@H]1Oc2ccc(NS(C)(=O)=O)cc2C(=O)N(C)C[C@H]1C	x	x	x	x	0
CCNc1nc(NCC)n2c(SCC(=O)Nc3cccc(Cl)c3)nnc2n1	x	-14	-10	x	x
COc1cccc(-c2cnc(C(O)c3cccc(F)c3)[nH]2)c1 (configuration not stated)	-7	52*	42	-44	0
CCC(=O)N1[C@H](CO)[C@H](c2ccc(-c3cccc(F)c3)cc2)[C@@H]1CN(C)C(C)=O	x	x	x	7	0
O=C1CSC(=S)N1/N=C/c1ccc(O)c(O)c1O	x	-4	78*	x	x
COc1cc(C(=O)Nc2cc(-c3cn4cccnc4n3)ccc2C)cc(OC)c1OC	-2	0	92*	8	0
CC(=O)Nc1nc(C)c(-c2csc(Nc3cccc(C(C)=O)c3)n2)s1	-17	-15	23	-2	0
N#C/C(=C\c1ccc(Cl)cc1Cl)c1n[nH]c(Cn2cncn2)n1	x	x	65*	x	x
O=C(/C=C/c1cccc(F)c1)N1CCc2ccccc21	-6	-36	15	54*	0
O=c1cc(-c2ccc(O)cc2)oc2c1ccc1ccccc12	-7	63*	38	-22	-1
COc1ccccc1-c1ccc2n(c1=O)C[C@H]1[C@H](CO)[C@@H](C(=O)N[C@H](C)c3ccccc3)[C@@H]2N1C	x	x	x	-14	0
CNC[C@@H]1Oc2ccc(NC(C)=O)cc2CC(=O)N(C)C[C@H]1C	x	x	x	x	0
O=C(NC1CCCCCCC1)c1cc(COc2ccc3ncccc3c2)on1	-4	31	52*	x	0
CC=Cc1ccc2n(c1=O)C[C@H]1[C@H](CO)[C@@H](C(=O)NCCC)[C@@H]2N1C(=O)c1ccccc1 (mixture of isomers)	x	x	x	14	0
O=C(O)/C=C/c1cnn(-c2ccccc2)c1	x	8	67*	59*	0
CC[C@@]1(O)C(=O)OCc2c1cc1n(c2=O)Cc2cc3c(N)cccc3nc2-1	-11	63*	70*	x	2
O=C(Nc1cc(Sc2ccccn2)cc([N+](=O)[O-])c1)c1cccc(Cl)c1	-16	47	78*	35	0
CC1CCC(=C(C#N)c2nc(-c3cc4ccccc4oc3=O)cs2)CC1 (configuration not stated)	x	47	54*	x	x
CC1(C)CC[C@]2(C(=O)O)CC[C@]3(C)C(=CC[C@@H]4[C@@]5(C)CC[C@H](O[C@@H]6O[C@H](C(=O)O)[C@@H](O)[C@H](O[C@@H]7OC[C@H](O)[C@H](O)[C@H]7O)[C@H]6O)C(C)(C)[C@@H]5CC[C@]43C)[C@@H]2C1	0	87*	-77	u	0
C[C@H](NS(=O)(=O)c1ccc(Cl)cc1)C(=O)OCC(=O)NC(=O)Nc1ccc2c(c1)OCCO2	-15	2	64*	-22	0
CCCc1cc(C(=O)Nc2ccc(C(=O)c3ccccc3)cc2)n(C)n1	x	34	27	13	0
CN1C(=O)c2cc(NS(=O)(=O)c3cccc(F)c3)ccc2OC[C@@H]2O[C@@H](CC(=O)N3CCc4ccccc4C3)CC[C@@H]21	x	x	x	6	0
CCc1cc(C(=O)N2CCN(c3ncc(C(F)(F)F)cc3Cl)CC2)sc1C	-2	35	56*	12	0
C[C@H]1CN([C@@H](C)CO)C(=O)c2cccc(NS(=O)(=O)c3ccc(Cl)cc3)c2O[C@H]1CN(C)C(=O)Nc1ccc(C(F)(F)F)cc1	x	x	x	-24	0
SMILES	CaV13 ICDI inh	TROY NFkB inh	TWEAK Fn14 block	LGR2 antag	Xi reactivation
COc1ccccc1/C=C/C(=O)/C=C/c1ccccc1O	-22	-16	88*	-22	0
O=C(CCCN1C(=O)/C(=C/c2ccccc2Cl)SC1=S)Nc1ccccn1	-4	60*	82*	3	0
Cc1cc(Br)ccc1NC(=O)CNC(=O)Cn1ncc(Cl)c(Cl)c1=O	-4	28	60*	74*	0
O=C(O)c1ccc(-c2sc(Nc3ccccc3)n[n+]2-c2ccc(F)cc2)cc1	x	-9	18	x	x
Cc1ccccc1S(=O)(=O)NCC[C@H]1CC[C@H](NC(=O)C2CC2)[C@H](CO)O1	x	x	x	-4	0
CC(=O)N(CCCN(C)C)CCC(C)CCC=C(C)C (configuration not stated)	x	-10	0	-4	x
S=c1[nH]nc(-c2cc(-c3ccccc3)n[nH]2)n1/N=C/c1ccccc1	-4	-22	4	-3	0
